Measured values collected from several papers.
Compare with care: the assays were run in different laboratories.
Target: Ribosomal protein S6 kinase beta-1 (RPS6KB1, Homo sapiens, UniProt P23443)

SMILES | assay | setting | measurement | value
CC/C(=N\NC(=O)NCc1cccc(O)c1)c1ccc(O)c(C)c1O | enzyme activity, inhibitor | 0.1 µM | inhibition | 77.8%
CCOCCn1cc(C(=O)Nc2ccc(-n3nc(-c4cccnc4)cc3C(F)(F)F)cn2)ccc1=O | cell-free assay, competition with immobilised ligand | 1 µM | remaining binding | 97%
CCN(CC)CCNC(=O)c1c(C)[nH]c(/C=C2\C(=O)Nc3ccc(F)cc32)c1C | enzyme activity, inhibitor | 0.3 µM | inhibition | 30%
Cc1ccc(NC(=O)c2ccc(C)c(C(F)(F)F)c2)cc1C#Cc1nn(C2CCC(O)CC2)c2ncnc(N)c12 (centres unmarked) | cell-free assay | 10 µM | remaining signal | 33%
O=S(=O)(NCCNC/C=C/c1ccc(Br)cc1)c1cccc2cnccc12 | cell-free assay | 0.5 µM | remaining signal | 25.6%
CNCc1ccccc1-c1csc([C@@H](C)Nc2nc(C)nc3cc(OC)c(OC)cc23)c1 | cell-free assay, competition with immobilised ligand | 1 µM | remaining binding | 86%
CN(C)C1CCN(CC#Cc2nn(C3CCCC3)c3nc(NCc4ccccc4)ncc23)C1 (centres unmarked) | enzyme activity, inhibitor, FRET | 0.1 µM | inhibition | 6%
N#Cc1ccc(Nc2ccc3[nH]c(=O)[nH]c3c2)c(Cl)c1 | cell-free assay, competition with immobilised ligand | 1 µM | remaining binding | 100%
Cc1ccc(-n2nc(C(C)(C)C)cc2NC(=O)Nc2ccc(OCCN3CCOCC3)c3ccccc23)cc1 | enzyme activity, inhibitor | 10 µM | inhibition | 39%
C[C@H](c1cccc(C#N)c1)n1cc(Cl)cc(C(N)=O)c1=N | cell-free assay, competition with immobilised ligand | 1 µM | remaining binding | 100%
Oc1cccc(-c2nc(N3CCOCC3)c3oc4ncccc4c3n2)c1 | cell-free assay | 0.5 µM | remaining signal | 106%
CSc1cccnc1N1CCN(Cc2nc3ccccc3[nH]2)CC1 | cell-free assay, competition with immobilised ligand | 1 µM | remaining binding | 87%
COc1cc2ncnc(Nc3ccc(Oc4ccccc4)cc3C)c2cc1OC | enzyme activity, inhibitor | 1 µM | inhibition | -2%
c1ccc(N2CCN(Cc3nc4ccccc4[nH]3)CC2)nc1 | binding, competition with immobilised ligand | 1 µM | remaining binding | 97%
N#CCCc1ccc2c(c1)-c1[nH]c3ccc([N+](=O)[O-])cc3c1CC(=O)N2 | cell-free assay | 0.5 µM | remaining signal | 98%
CNc1cccc2cc(C(=O)Nc3ccc(C(=O)O)cc3)c(=O)[nH]c12 | enzyme activity, inhibitor | 10 µM | inhibition | 9%
Cc1cc(NC(=O)c2cccc3cc(-c4cccc5[nH]nc(N)c45)ccc23)ccc1F | enzyme activity, inhibitor | 0.1 µM | activity vs control | 110%
Cn1cncc1C1=CN(c2ncnc3[nH]cnc23)CCS1 | enzyme activity, inhibitor, radiometric | 2 µM | inhibition | 87.3%
O=C1NC(=O)c2cc(Nc3ccc(F)cc3)c(Nc3ccc(F)cc3)cc21 | cell-free assay | 0.5 µM | remaining signal | 95.5%
COc1cc(/C=C/C(=O)CC(=O)/C=C/c2ccc(O)c(OC)c2)ccc1O | enzyme activity, inhibitor | 1 µM | activity vs control | 46%
